Results on 18 molecules are retold here after ChEMBL document CHEMBL4725350, “2-Oxaadamant-1-yl Ureas as Soluble Epoxide Hydrolase Inhibitors: In Vivo Evaluation in a Murine Model of Acute Pancreatitis” (J Med Chem, 2020).

Molecules are shown by their SMILES. Converted amounts (≈) assume the structure as drawn. The source made the active and inactive calls. The calls are words filed in the database; no cut-off is given here. Where only a bound is given, the exact number is not on record here.

In data set [1] the target is T1, Bifunctional epoxide hydrolase 2 (Homo sapiens, UniProt P34913).
T1 sequence (P34913 whole entry): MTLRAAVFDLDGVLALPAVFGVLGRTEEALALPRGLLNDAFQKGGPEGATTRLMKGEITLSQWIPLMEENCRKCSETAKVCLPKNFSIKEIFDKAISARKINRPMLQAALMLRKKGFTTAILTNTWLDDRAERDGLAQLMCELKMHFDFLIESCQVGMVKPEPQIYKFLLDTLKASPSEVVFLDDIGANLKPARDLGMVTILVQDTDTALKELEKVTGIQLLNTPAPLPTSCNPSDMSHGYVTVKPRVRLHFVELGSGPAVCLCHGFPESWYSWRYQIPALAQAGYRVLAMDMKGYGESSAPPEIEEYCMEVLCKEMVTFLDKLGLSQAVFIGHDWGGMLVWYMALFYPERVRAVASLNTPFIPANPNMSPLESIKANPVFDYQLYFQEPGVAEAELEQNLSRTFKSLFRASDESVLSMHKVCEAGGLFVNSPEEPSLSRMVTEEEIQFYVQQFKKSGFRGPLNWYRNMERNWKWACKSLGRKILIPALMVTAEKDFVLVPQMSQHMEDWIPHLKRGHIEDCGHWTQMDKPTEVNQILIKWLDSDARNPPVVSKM
As to the kind of experiment: Inhibition of recombinant human soluble epoxide hydrolase using CMNPC as substrate preincubated for 5 mins followed by substrate addition and measured at 30 secs interval for 10 mins by fluorescence assay.

For data set [2], the target named is T2, Bifunctional epoxide hydrolase 2 (Mus musculus, UniProt P34914).
T2 sequence (P34914 whole entry): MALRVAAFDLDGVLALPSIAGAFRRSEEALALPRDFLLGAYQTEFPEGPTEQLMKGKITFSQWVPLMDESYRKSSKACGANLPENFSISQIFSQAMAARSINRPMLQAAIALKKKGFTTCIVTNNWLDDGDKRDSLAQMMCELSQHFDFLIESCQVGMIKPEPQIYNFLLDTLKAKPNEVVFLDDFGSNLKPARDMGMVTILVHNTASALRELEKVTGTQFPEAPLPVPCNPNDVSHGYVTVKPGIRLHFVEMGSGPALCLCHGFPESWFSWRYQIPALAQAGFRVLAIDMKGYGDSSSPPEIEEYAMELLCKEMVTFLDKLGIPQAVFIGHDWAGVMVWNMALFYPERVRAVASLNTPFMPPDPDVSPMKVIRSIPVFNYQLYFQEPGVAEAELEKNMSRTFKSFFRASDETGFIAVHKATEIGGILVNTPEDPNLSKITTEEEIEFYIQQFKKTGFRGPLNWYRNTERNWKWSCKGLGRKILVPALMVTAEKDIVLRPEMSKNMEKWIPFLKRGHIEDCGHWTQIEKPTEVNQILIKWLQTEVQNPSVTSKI
As to the kind of experiment: Inhibition of recombinant mouse soluble epoxide hydrolase using CMNPC as substrate preincubated for 5 mins followed by substrate addition and measured at 30 secs interval for 10 mins by fluorescence assay. In short, it runs like this: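 Purified recombinant enzyme was preincubated with inhibitor (0.4–100,000 nM final) for 5 min at 30 °C in 100 mM sodium phosphate, pH 7.4, with 0.1 mg/mL BSA and 1% DMSO. CMNPC was added at 5 μM final. 6-Methoxynaphthaldehyde fluorescence (ex 330/em 465 nm) was read every 30 s for 10 min. IC50 values are averages of three replicates.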

Data set [3] in a line: Apparent permeability across apical to basolateral side in human Caco-2 cells at 10 uM measured after 2 hrs by LC-MS/MS analysis. The note with it: caco-2, 2 h.
Another data set can be described thus: physchem. The note with it: 1% DMSO/99% PBS buffer solution.
A short description of data set [4]: Apparent permeability across basolateral to apical side in human Caco-2 cells at 10 uM measured after 2 hrs by LC-MS/MS analysis. The settings on record: caco-2, 2 h. On the technique in general: Caco-2 monolayers are a common model of the intestinal barrier.
Data set [5] addresses T3, Prostaglandin G/H synthase 2 (Homo sapiens) (UniProt P35354).
T3 sequence (whole entry): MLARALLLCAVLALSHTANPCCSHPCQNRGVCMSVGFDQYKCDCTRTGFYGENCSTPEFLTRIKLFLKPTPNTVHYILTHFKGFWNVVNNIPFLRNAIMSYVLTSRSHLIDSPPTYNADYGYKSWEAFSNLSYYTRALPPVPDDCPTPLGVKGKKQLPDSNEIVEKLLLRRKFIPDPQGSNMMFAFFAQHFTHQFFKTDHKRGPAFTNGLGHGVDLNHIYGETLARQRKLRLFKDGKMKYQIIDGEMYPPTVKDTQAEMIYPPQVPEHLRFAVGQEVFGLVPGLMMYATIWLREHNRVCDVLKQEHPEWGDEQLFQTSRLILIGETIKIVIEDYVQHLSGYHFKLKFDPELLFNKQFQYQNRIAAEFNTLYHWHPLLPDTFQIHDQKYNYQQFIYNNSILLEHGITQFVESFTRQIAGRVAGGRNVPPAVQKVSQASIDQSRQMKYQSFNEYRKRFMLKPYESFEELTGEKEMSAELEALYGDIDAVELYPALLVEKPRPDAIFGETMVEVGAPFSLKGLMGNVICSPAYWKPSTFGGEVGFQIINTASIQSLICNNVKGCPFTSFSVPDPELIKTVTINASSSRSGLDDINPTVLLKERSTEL
Description: Inhibition of recombinant human COX2 using arachidonic acid as substrate measured after 5 mins by fluorescence assay.

Data set [6] addresses T4, Polyunsaturated fatty acid 5-lipoxygenase (Homo sapiens) (UniProt P09917).
T4 sequence (whole entry): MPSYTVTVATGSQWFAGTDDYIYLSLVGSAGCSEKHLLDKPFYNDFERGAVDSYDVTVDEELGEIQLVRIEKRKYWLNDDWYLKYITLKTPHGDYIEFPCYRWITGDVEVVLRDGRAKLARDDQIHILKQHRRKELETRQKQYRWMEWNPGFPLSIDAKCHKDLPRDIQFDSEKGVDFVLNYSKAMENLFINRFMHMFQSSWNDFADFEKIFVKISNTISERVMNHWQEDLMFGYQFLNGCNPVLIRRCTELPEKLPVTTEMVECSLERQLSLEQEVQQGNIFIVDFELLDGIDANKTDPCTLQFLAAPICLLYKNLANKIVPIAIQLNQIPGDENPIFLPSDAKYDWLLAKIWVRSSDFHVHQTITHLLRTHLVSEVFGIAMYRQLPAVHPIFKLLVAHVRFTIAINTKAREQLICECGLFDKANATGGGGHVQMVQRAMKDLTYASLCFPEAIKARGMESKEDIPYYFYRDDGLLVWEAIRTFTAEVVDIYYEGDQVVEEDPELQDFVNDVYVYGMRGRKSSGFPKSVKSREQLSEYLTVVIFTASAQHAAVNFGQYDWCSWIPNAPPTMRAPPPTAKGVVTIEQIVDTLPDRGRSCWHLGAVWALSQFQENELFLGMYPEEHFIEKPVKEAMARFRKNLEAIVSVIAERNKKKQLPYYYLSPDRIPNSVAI
As to the kind of experiment: Inhibition of recombinant human full-length LOX5 (1 to 674 residues) expressed in insect cells using arachidonic acid as substrate preincubated for 10 mins followed by substrate addition measured after 20 mins by H2DCFDA probe based fluorescence assay. The note with it: time 30.0 min.

A short description of data set [7]: Efflux ratio of apparent permeability across basolateral to apical side over apical to basolateral side in human Caco-2 cells at 10 uM measured after 2 hrs by LC-MS/MS analysis.
Another data set has as its system THLE-2. As to the kind of experiment: Cytotoxicity against human THLE-2 cells assessed as reduction in cell viability measured after 72 hrs by ATPlite assay. The note with it: thle-2, 72 h, read-out: LC50 (the source's name). The class given is cell-based. In short, it runs like this: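 THLE-2 cells were grown in BEGM with 0.7 μg/mL phosphoethanolamine, 0.5 ng/mL EGF and 10% FBS, plated at 10,000 cells/well and left to adhere for 24 h. Cells were exposed to 0–100 μM final (1% DMSO) for 72 h at 37 °C, 5% CO2.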
On the technique in general: In ATP-based viability assays light output follows the ATP content of the culture.

A short description of data set [8]: Stability in human liver microsomes assessed as parent compound remaining measured after 60 mins in presence of NADPH by LC-MS/MS analysis. The class given is ADME, Microsome. The note with it: read-out: Stabilty. In short, it runs like this: (§1)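 Compound is incubated at 37 °C with human, mouse or rat liver microsomes in 50 mM phosphate buffer pH 7.4. […] Samples at 0–60 min are quenched into acetonitrile; percent parent remaining at 60 min is reported. Testosterone is the positive control.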
Background: Liver microsomes are a subcellular fraction often used to study metabolism.

Data set [9] can be described thus: Stability in rat liver microsomes assessed as parent compound remaining measured after 60 mins in presence of NADPH by LC-MS/MS analysis. The note with it: read-out: Stabilty. The data set is classed as ADME, Microsome. In short, it runs like this: as §1
The nature of data set [10]: Stability in mouse liver microsomes assessed as parent compound remaining measured after 60 mins in presence of NADPH by LC-MS/MS analysis. The note with it: read-out: Stabilty. The class given is ADME, Microsome. In short, it runs like this:
as §1

The nature of data set [11]: Cytotoxicity against human PBMC assessed as reduction in cell viability measured after 72 hrs by ATPlite assay. The note with it: read-out: LC50 (the source's name).

On to `O=C(NC1CCN(C(=O)c2cccnc2)CC1)NC12CC3CC(CC(C3)O1)C2`, for which the IC50 in [1] amounted to 159 nM; in data set [2], 291 nM.

Take `CS(=O)(=O)N1CCC(NC(=O)NC23CC4CC(CC(C4)O2)C3)CC1`: the IC50 was determined as 247 nM in [1] and 174 nM in data set [2].

With `O=C(Nc1ccc(F)c(F)c1F)NC12CC3CC(CC(C3)O1)C2`, the IC50 in data set [2] was 553 nM. Moreover, the apparent permeability (Papp) amounted to 16.8 ×10⁻⁶ cm/s in data set [3] and 15.1 ×10⁻⁶ cm/s in data set [4]. For the same molecule, in “physchem”, the solubility (kinetic) at 2 h was found to be 27 µM (≈ 8.81 µg/mL).

For the molecule `O=C(Nc1ccc(F)c(F)c1F)NC12CC3CC(CC(C3)C1)C2`, the figures for the apparent permeability coefficient (Papp) in data set [3] and in data set [4] were 0.67 ×10⁻⁶ cm/s and 0.46 ×10⁻⁶ cm/s, respectively. This molecule also displayed a kinetic solubility at 2 h in “physchem” of 16 µM (≈ 5.19 µg/mL).

Regarding `O=C(Nc1ccc(Cl)c(C(F)(F)F)c1)NC12CC3CC(CC(C3)O1)C2`, the IC50 in data set [1] worked out at 19.7 nM; in data set [2], 344 nM.

Take `CCC(=O)N1CCC(NC(=O)NC23CC4CC(CC(C4)O2)C3)CC1`: the values for the IC50 in [1] and in [2] were 356 nM and 234 nM, respectively. In addition, the inhibition entry in [5] and in data set [6] was “inactive” in each case.

As to `O=C(Nc1cc(Cl)cc(OC(F)(F)F)c1)NC12CC3CC(CC(C3)O1)C2`, the IC50 in [1] was found to be 52.6 nM; in data set [2], 1860 nM.

Regarding `O=C(Nc1cccc(S(F)(F)(F)(F)F)c1)NC12CC3CC(CC(C3)O1)C2`, the half-inhibitory concentration (IC50) in data set [1] was 35.9 nM; in data set [2], 723 nM.

`O=C(Nc1ccon1)NC12CC3CC(CC(C3)O1)C2`: the IC50 in data set [1] was 911 nM; in data set [2] it was 3850 nM.

As for `O=C(Nc1nc2ccccc2s1)NC12CC3CC(CC(C3)O1)C2`, the IC50 was 782 nM in data set [1] and 14700 nM in [2].

Regarding `O=C(Nc1ncncn1)NC12CC3CC(CC(C3)O1)C2`, the IC50 in data set [1] was 1450 nM.

In the case of `O=C(NC12CC3CC(CC(C3)O1)C2)N[C@H]1CC[C@H](Oc2ccc(C(=O)O)cc2)CC1`, the IC50 in data set [1] was determined as 9 nM. In addition, the efflux ratio at 2 h, 10 µM in data set [7] is 55.4. The Papp in [3] came out at 0.14 ×10⁻⁶ cm/s; in data set [4] it was 7.55 ×10⁻⁶ cm/s. In “physchem”, this molecule came in with a kinetic solubility at 2 h of over 100 µM.

`CC(=O)c1ccc(N2CCC(NC(=O)NC34CC5CC(CC(C5)O3)C4)CC2)cc1`: the CC50 with THLE-2 was over 100000 nM. The remaining at 1 h is 40% in data set [8], 84% in data set [9] and 73% in data set [10]. Besides, the concentration for half-maximal inhibition (IC50) in data set [2] was 107 nM. For the same molecule, the kinetic solubility at 2 h in the data set “physchem” was 81.5 µM (≈ 32.4 µg/mL).

As for `CNc1nc(C)nc(N2CCC(NC(=O)NC34CC5CC(CC(C5)O3)C4)CC2)n1`, the half-maximal inhibitory concentration (IC50) amounted to 496 nM in [1] and 365 nM in data set [2].

On to `O=C(NC1CCN(C(=O)C2CC2)CC1)NC12CC3CC(CC(C3)O1)C2`, for which the IC50 in data set [1] worked out at 213 nM; in data set [2], 130 nM.

Regarding `O=C(NC1CCN(Cc2ccccc2)CC1)NC12CC3CC(CC(C3)O1)C2`, the half-maximal inhibitory concentration (IC50) in data set [1] was 1090 nM.

On to `O=C(NC1CCN(C(=O)c2ccccc2F)CC1)NC12CC3CC(CC(C3)O1)C2`, for which the CC50 is over 100000 nM in the data set with THLE-2 and over 20000 nM in data set [11]. The figures for the remaining at 1 h in [8], in [9] and in data set [10] were 30.2%, 19.3% and 39.5%, respectively. Further, the IC50 in data set [2] came out at 75.9 nM. In addition, the inhibition result in data set [5] and in [6] was “inactive” in each case. Also, the solubility (kinetic) at 2 h in “physchem” is over 100 µM.

As to `O=C(NC1CCN(C(=O)C2CCOCC2)CC1)NC12CC3CC(CC(C3)O1)C2`, the values for the 50% inhibitory concentration (IC50) in [1] and in data set [2] were 491 nM and 512 nM, respectively.

The IC50 is the midpoint of a concentration-inhibition curve. A word on the Papp: it is a coefficient for how fast a substance crosses the barrier. One may read the solubility (kinetic) as solubility judged after dilution from a stock solution rather than from solid. A word on the efflux ratio: it is a quotient of directional permeabilities that is used to spot active efflux.
